Results published in ChEMBL document CHEMBL5303300, “EUbOPEN Chemogenomics Library - Multiplex” (2023).
“And” between values parts separate entries of the source, which are not always exact repeats. Identical values can stand only once.

Columns and labels:
Type in all cases: toxicity, cell-based
[1] = test system: Fibroblast; test: Multiplex assay against human fibroblast; settings: number of replicates 2
Summary of the method: (§1)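 Live cells were stained at seeding with Hoechst33342, BioTracker Green Microtubule Cytoskeleton Dye, MitoTracker Red and Annexin V Alexa Fluor 680, then imaged on a CQ1 microscope at 37°C and 5% CO2 after compound addition. CellPathfinder machine-learning gating split cells into Hoechst high-intensity objects or normal cells. Normal cells were split into healthy, pyknosed or fragmented nuclei, and pyknosed cells into mitotic or apoptotic. Tubulin, mitochondrial-mass and membrane-permeability phenotypes are per cents of healthy-nucleus cells.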

[2] = test system: HEK-293T; test: Multiplex assay against HEK293T; settings: human, number of replicates 2; summary of the method: as §1
[3] = test system: U2OS; test: Multiplex assay against U2OS; settings: human, number of replicates 2; summary of the method: as §1
[4] = 12 h, 1 µM, compound concentration 1 uM
[5] = 12 h, 10 µM, compound concentration 10 uM
[6] = 24 h, 1 µM, compound concentration 1 uM
[7] = 24 h, 10 µM, compound concentration 10 uM
[8] = 48 h, 1 µM, compound concentration 1 uM
[9] = 48 h, 10 µM, compound concentration 10 uM

CC(C)(C)c1cnc(CSc2cnc(NC(=O)C3CCN(CC(=O)NCCOCCOCCOCCNc4cccc5c4C(=O)N(C4CCC(=O)NC4=O)C5=O)CC3)s2)o1 (configuration not stated)
Population Apoptotic (%) [1, 4]: 44% and 47%
Population Fragmented Nuclei (%) [1, 4]: 8% and 7%
Population Healthy Nuclei (%) [1, 4]: 70% and 73%
Population Hoechst High Intensity Objects (%) [1, 4]: 0%
Population Membrane Permeable-Phenotype (%) [1, 4]: 2% and 3%
Population Mitochondria Different-Phenotype (%) [1, 4]: 1% and 0%
Population Mitotic Cells (%) [1, 4]: 55% and 52%
Population Normal (%) [1, 4]: 100%
Population Pyknosed Nuclei (%) [1, 4]: 21% and 19%
Total Cell Count [1, 4]: 180 and 189
Population Apoptotic (%) [1, 5]: 61% and 53%
Population Fragmented Nuclei (%) [1, 5]: 15% and 23%
Population Healthy Nuclei (%) [1, 5]: 47% and 50%
Population Hoechst High Intensity Objects (%) [1, 5]: 0%
Population Membrane Permeable-Phenotype (%) [1, 5]: 15% and 27%
Population Mitochondria Different-Phenotype (%) [1, 5]: 9% and 16%
Population Mitotic Cells (%) [1, 5]: 38% and 46%
Population Normal (%) [1, 5]: 100% and 99%
Population Pyknosed Nuclei (%) [1, 5]: 36% and 25%
Population Tubulin-Different-Phenotype (%) [1, 5]: 58% and 63%
Total Cell Count [1, 5]: 107 and 167
Population Apoptotic (%) [1, 6]: 51% and 77%
Population Fragmented Nuclei (%) [1, 6]: 7% and 16%
Population Healthy Nuclei (%) [1, 6]: 71% and 63%
Population Hoechst High Intensity Objects (%) [1, 6]: 0% and 1%
Population Membrane Permeable-Phenotype (%) [1, 6]: 5% and 7%
Population Mitochondria Different-Phenotype (%) [1, 6]: 7% and 1%
Population Mitotic Cells (%) [1, 6]: 48% and 22%
Population Normal (%) [1, 6]: 100% and 98%
Population Pyknosed Nuclei (%) [1, 6]: 21% and 19%
Population Tubulin-Different-Phenotype (%) [1, 6]: 25% and 17%
Total Cell Count [1, 6]: 180 and 184
Population Apoptotic (%) [1, 7]: 71% and 72%
Population Fragmented Nuclei (%) [1, 7]: 17% and 21%
Population Healthy Nuclei (%) [1, 7]: 50% and 53%
Population Hoechst High Intensity Objects (%) [1, 7]: 0%
Population Membrane Permeable-Phenotype (%) [1, 7]: 14% and 13%
Population Mitochondria Different-Phenotype (%) [1, 7]: 28% and 21%
Population Mitotic Cells (%) [1, 7]: 28% and 27%
Population Normal (%) [1, 7]: 100% and 99%
Population Pyknosed Nuclei (%) [1, 7]: 31% and 24%
Population Tubulin-Different-Phenotype (%) [1, 7]: 56% and 58%
Total Cell Count [1, 7]: 112 and 153
Population Apoptotic (%) [1, 8]: 62% and 71%
Population Fragmented Nuclei (%) [1, 8]: 8% and 9%
Population Healthy Nuclei (%) [1, 8]: 58% and 63%
Population Hoechst High Intensity Objects (%) [1, 8]: 0%
Population Membrane Permeable-Phenotype (%) [1, 8]: 16% and 8%
Population Mitochondria Different-Phenotype (%) [1, 8]: 7% and 0%
Population Mitotic Cells (%) [1, 8]: 37% and 28%
Population Normal (%) [1, 8]: 100%
Population Pyknosed Nuclei (%) [1, 8]: 32% and 27%
Population Tubulin-Different-Phenotype (%) [1, 8]: 34% and 15%
Total Cell Count [1, 8]: 178 and 166
Population Apoptotic (%) [1, 9]: 83% and 78%
Population Fragmented Nuclei (%) [1, 9]: 18% and 26%
Population Healthy Nuclei (%) [1, 9]: 45% and 50%
Population Hoechst High Intensity Objects (%) [1, 9]: 0%
Population Membrane Permeable-Phenotype (%) [1, 9]: 9% and 13%
Population Mitotic Cells (%) [1, 9]: 16% and 21%
Population Normal (%) [1, 9]: 100% and 99%
Population Pyknosed Nuclei (%) [1, 9]: 36% and 23%
Population Tubulin-Different-Phenotype (%) [1, 9]: 44% and 63%
Total Cell Count [1, 9]: 115 and 158
Population Apoptotic (%) [2, 4]: 65% and 77%
Population Fragmented Nuclei (%) [2, 4]: 5% and 4%
Population Healthy Nuclei (%) [2, 4]: 75%
Population Hoechst High Intensity Objects (%) [2, 4]: 15%
Population Membrane Permeable-Phenotype (%) [2, 4]: 4% and 1%
Population Mitochondria Different-Phenotype (%) [2, 4]: 42% and 53%
Population Mitotic Cells (%) [2, 4]: 34% and 22%
Population Normal (%) [2, 4]: 84%
Population Pyknosed Nuclei (%) [2, 4]: 18% and 20%
Population Tubulin-Different-Phenotype (%) [2, 4]: 74% and 82%
Total Cell Count [2, 4]: 329 and 381
Population Apoptotic (%) [2, 5]: 78% and 82%
Population Fragmented Nuclei (%) [2, 5]: 6% and 3%
Population Healthy Nuclei (%) [2, 5]: 75% and 73%
Population Hoechst High Intensity Objects (%) [2, 5]: 27% and 26%
Population Membrane Permeable-Phenotype (%) [2, 5]: 7%
Population Mitochondria Different-Phenotype (%) [2, 5]: 65% and 75%
Population Mitotic Cells (%) [2, 5]: 21% and 17%
Population Normal (%) [2, 5]: 72% and 73%
Population Pyknosed Nuclei (%) [2, 5]: 18% and 22%
Population Tubulin-Different-Phenotype (%) [2, 5]: 70% and 63%
Total Cell Count [2, 5]: 285 and 270
Population Apoptotic (%) [2, 6]: 76% and 75%
Population Fragmented Nuclei (%) [2, 6]: 5%
Population Healthy Nuclei (%) [2, 6]: 80% and 74%
Population Hoechst High Intensity Objects (%) [2, 6]: 17% and 20%
Population Membrane Permeable-Phenotype (%) [2, 6]: 2% and 1%
Population Mitochondria Different-Phenotype (%) [2, 6]: 49% and 52%
Population Mitotic Cells (%) [2, 6]: 23% and 25%
Population Normal (%) [2, 6]: 82% and 80%
Population Pyknosed Nuclei (%) [2, 6]: 14% and 20%
Population Tubulin-Different-Phenotype (%) [2, 6]: 69% and 74%
Total Cell Count [2, 6]: 332 and 395
Population Apoptotic (%) [2, 7]: 77% and 75%
Population Fragmented Nuclei (%) [2, 7]: 9% and 3%
Population Healthy Nuclei (%) [2, 7]: 65% and 68%
Population Hoechst High Intensity Objects (%) [2, 7]: 30% and 33%
Population Membrane Permeable-Phenotype (%) [2, 7]: 7% and 5%
Population Mitochondria Different-Phenotype (%) [2, 7]: 77% and 80%
Population Mitotic Cells (%) [2, 7]: 22% and 25%
Population Normal (%) [2, 7]: 69% and 66%
Population Pyknosed Nuclei (%) [2, 7]: 25% and 28%
Population Tubulin-Different-Phenotype (%) [2, 7]: 85%
Total Cell Count [2, 7]: 268 and 254
Population Apoptotic (%) [2, 8]: 76% and 85%
Population Fragmented Nuclei (%) [2, 8]: 6%
Population Healthy Nuclei (%) [2, 8]: 82% and 78%
Population Hoechst High Intensity Objects (%) [2, 8]: 11% and 17%
Population Membrane Permeable-Phenotype (%) [2, 8]: 3% and 0%
Population Mitochondria Different-Phenotype (%) [2, 8]: 52% and 59%
Population Mitotic Cells (%) [2, 8]: 23% and 14%
Population Normal (%) [2, 8]: 88% and 82%
Population Pyknosed Nuclei (%) [2, 8]: 11% and 15%
Population Tubulin-Different-Phenotype (%) [2, 8]: 64% and 63%
Total Cell Count [2, 8]: 294 and 328
Population Apoptotic (%) [2, 9]: 84% and 89%
Population Fragmented Nuclei (%) [2, 9]: 8% and 5%
Population Healthy Nuclei (%) [2, 9]: 71% and 70%
Population Hoechst High Intensity Objects (%) [2, 9]: 28% and 20%
Population Membrane Permeable-Phenotype (%) [2, 9]: 3% and 2%
Population Mitochondria Different-Phenotype (%) [2, 9]: 77% and 84%
Population Mitotic Cells (%) [2, 9]: 15% and 10%
Population Normal (%) [2, 9]: 71% and 79%
Population Pyknosed Nuclei (%) [2, 9]: 20% and 24%
Population Tubulin-Different-Phenotype (%) [2, 9]: 83% and 87%
Total Cell Count [2, 9]: 309 and 250
Population Apoptotic (%) [3, 4]: 40% and 96%
Population Fragmented Nuclei (%) [3, 4]: 10% and 3%
Population Healthy Nuclei (%) [3, 4]: 82% and 88%
Population Hoechst High Intensity Objects (%) [3, 4]: 0%
Population Membrane Permeable-Phenotype (%) [3, 4]: 1%
Population Mitochondria Different-Phenotype (%) [3, 4]: 0% and 3%
Population Normal (%) [3, 4]: 100%
Population Pyknosed Nuclei (%) [3, 4]: 6% and 7%
Population Tubulin-Different-Phenotype (%) [3, 4]: 58% and 74%
Population Apoptotic (%) [3, 5]: 50% and 80%
Population Healthy Nuclei (%) [3, 5]: 47% and 59%
Population Hoechst High Intensity Objects (%) [3, 5]: 1% and 0%
Population Membrane Permeable-Phenotype (%) [3, 5]: 14% and 17%
Population Mitochondria Different-Phenotype (%) [3, 5]: 17% and 31%
Population Mitotic Cells (%) [3, 5]: 50% and 19%
Population Normal (%) [3, 5]: 98% and 100%
Population Pyknosed Nuclei (%) [3, 5]: 23% and 32%
Population Tubulin-Different-Phenotype (%) [3, 5]: 82% and 77%
Total Cell Count [3, 5]: 60 and 161
Population Apoptotic (%) [3, 6]: 66% and 72%
Population Fragmented Nuclei (%) [3, 6]: 6% and 3%
Population Healthy Nuclei (%) [3, 6]: 87%
Population Hoechst High Intensity Objects (%) [3, 6]: 0%
Population Membrane Permeable-Phenotype (%) [3, 6]: 1%
Population Mitochondria Different-Phenotype (%) [3, 6]: 1%
Population Mitotic Cells (%) [3, 6]: 33% and 27%
Population Normal (%) [3, 6]: 100% and 99%
Population Pyknosed Nuclei (%) [3, 6]: 6% and 9%
Population Tubulin-Different-Phenotype (%) [3, 6]: 56% and 71%
Population Apoptotic (%) [3, 7]: 65% and 93%
Population Fragmented Nuclei (%) [3, 7]: 17% and 11%
Population Healthy Nuclei (%) [3, 7]: 31% and 25%
Population Hoechst High Intensity Objects (%) [3, 7]: 1% and 0%
Population Membrane Permeable-Phenotype (%) [3, 7]: 12% and 14%
Population Normal (%) [3, 7]: 98% and 99%
Population Pyknosed Nuclei (%) [3, 7]: 50% and 63%
Population Tubulin-Different-Phenotype (%) [3, 7]: 81% and 57%
Total Cell Count [3, 7]: 52 and 141
Population Fragmented Nuclei (%) [3, 8]: 4%
Population Healthy Nuclei (%) [3, 8]: 85% and 86%
Population Hoechst High Intensity Objects (%) [3, 8]: 0%
Population Membrane Permeable-Phenotype (%) [3, 8]: 2% and 1%
Population Mitochondria Different-Phenotype (%) [3, 8]: 0% and 1%
Population Normal (%) [3, 8]: 99% and 100%
Population Pyknosed Nuclei (%) [3, 8]: 9%
Population Tubulin-Different-Phenotype (%) [3, 8]: 57% and 77%
Population Apoptotic (%) [3, 9]: 96% and 86%
Population Fragmented Nuclei (%) [3, 9]: 9% and 19%
Population Healthy Nuclei (%) [3, 9]: 11% and 19%
Population Hoechst High Intensity Objects (%) [3, 9]: 2%
Population Membrane Permeable-Phenotype (%) [3, 9]: 56% and 22%
Population Mitochondria Different-Phenotype (%) [3, 9]: 62% and 22%
Population Mitotic Cells (%) [3, 9]: 3% and 13%
Population Normal (%) [3, 9]: 97%
Population Pyknosed Nuclei (%) [3, 9]: 78% and 61%
Population Tubulin-Different-Phenotype (%) [3, 9]: 75% and 100%
Total Cell Count [3, 9]: 141 and 48
